From ChEMBL document CHEMBL1153473 (Bioorg Med Chem Lett, 2009)

Legend:
[1] = biological target: T1, Steroid 17-alpha-hydroxylase/17,20 lyase (Rattus norvegicus, UniProt P11715); test: Inhibition of 17,20-lyase activity of rat testicular microsomal P450-17alpha
T1 sequence (P11715 whole entry): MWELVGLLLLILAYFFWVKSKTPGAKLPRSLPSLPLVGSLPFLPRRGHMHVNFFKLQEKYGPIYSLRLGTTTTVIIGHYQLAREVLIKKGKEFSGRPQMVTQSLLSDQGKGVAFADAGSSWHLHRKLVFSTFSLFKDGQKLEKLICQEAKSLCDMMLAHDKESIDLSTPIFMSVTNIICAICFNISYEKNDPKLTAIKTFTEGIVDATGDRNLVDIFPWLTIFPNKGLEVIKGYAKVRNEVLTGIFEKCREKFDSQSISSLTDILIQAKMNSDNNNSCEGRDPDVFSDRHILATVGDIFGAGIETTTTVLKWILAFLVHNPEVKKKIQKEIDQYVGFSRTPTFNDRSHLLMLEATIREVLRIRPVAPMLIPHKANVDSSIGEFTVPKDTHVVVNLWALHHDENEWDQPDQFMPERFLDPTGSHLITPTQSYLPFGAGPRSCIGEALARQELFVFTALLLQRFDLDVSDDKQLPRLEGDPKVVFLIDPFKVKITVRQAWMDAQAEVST
Outline: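 Lyase reaction: rat testicular microsomes (final 0.23 mg/mL), 50 mM sodium phosphate pH 7.4, NADPH-generating system, 1 µM radiolabelled 17α-hydroxyprogesterone substrate; inhibitor added in ethanol; 37 °C prewarm 5 min, then 30 min incubation. Ether-extracted, TLC in DCM/ethyl acetate 4:1, 3H counted per spot; no-inhibitor controls. IC50 from ≥5 concentrations, each in triplicate.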

[2] = biological target: T1, Steroid 17-alpha-hydroxylase/17,20 lyase; test: Inhibition of 17-alpha-hydroxylase activity of rat testicular microsomal P450-17alpha
Outline: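 Rat testicular microsomes (final 0.16 mg/mL) in 50 mM sodium phosphate pH 7.4 with NADPH-generating system and 1.5 µM radiolabelled progesterone; inhibitor in ethanol; 5 min prewarm at 37 °C, 15 min reaction. Ether extraction, TLC (DCM/ethyl acetate 7:3), spots scintillation-counted for 3H; no-inhibitor controls. IC50 from ≥5 concentrations in triplicate, linear regression of inhibition versus log[I].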

[3] = biological target: T1, Steroid 17-alpha-hydroxylase/17,20 lyase; test: Selectivity index, ratio of IC50 for 17-alpha-hydroxylase activity of rat testicular microsomal P450-17alpha to IC50 for 17,20-lyase activity of rat testicular microsomal P450-17alpha
[4] = biological target: T2, Aromatase (Homo sapiens, UniProt P11511); test: Inhibition of aromatase
T2 sequence (P11511 whole entry): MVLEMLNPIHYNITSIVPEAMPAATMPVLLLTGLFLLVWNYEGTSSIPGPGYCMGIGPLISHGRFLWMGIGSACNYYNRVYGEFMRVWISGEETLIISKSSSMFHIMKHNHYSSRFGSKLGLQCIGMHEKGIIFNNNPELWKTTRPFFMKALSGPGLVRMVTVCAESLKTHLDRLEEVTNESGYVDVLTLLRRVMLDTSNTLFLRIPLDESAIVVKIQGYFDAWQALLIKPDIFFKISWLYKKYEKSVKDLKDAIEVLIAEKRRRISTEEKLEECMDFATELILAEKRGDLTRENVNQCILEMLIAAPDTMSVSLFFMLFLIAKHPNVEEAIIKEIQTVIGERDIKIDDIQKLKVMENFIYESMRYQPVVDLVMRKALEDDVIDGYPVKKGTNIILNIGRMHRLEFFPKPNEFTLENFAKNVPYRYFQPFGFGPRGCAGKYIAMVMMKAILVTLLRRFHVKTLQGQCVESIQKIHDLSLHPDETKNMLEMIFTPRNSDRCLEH

IC50 [1] [nM]	IC50 [2] [nM]	IC50 [4] [nM]	Structure (SMILES)	Ratio IC50 [3]
70.4	4840		O=S(=O)(Oc1ccc(Cn2ccnc2)cc1)c1ccc(Br)cc1	34.6
		24500	Cc1ccc(Cn2ccnc2)cc1	
		880	Fc1ccc(Cn2ccnc2)cc1	
			Ic1ccc(Cn2ccnc2)cc1	6.4
		70	Clc1ccc(Cn2ccnc2)cc1	
230	25200		Cc1ccc(S(=O)(=O)Oc2ccc(Cn3ccnc3)cc2)cc1	109.4
85	6880		O=[N+]([O-])c1ccc(S(=O)(=O)Oc2ccc(Cn3ccnc3)cc2)cc1	80.9
98.7	6850		O=S(=O)(Oc1ccc(Cn2ccnc2)cc1)c1ccc(Cl)cc1	69.9
101	6000		COc1ccc(S(=O)(=O)Oc2ccc(Cn3ccnc3)cc2)cc1	60
65.1	10000		O=S(=O)(Oc1ccc(Cn2ccnc2)cc1)c1ccc(I)cc1	100.1
291	64900		O=S(=O)(Oc1ccc(Cn2ccnc2)cc1)c1ccc(C(F)(F)F)cc1	223.8
210	15900		O=S(=O)(Oc1ccc(Cn2ccnc2)cc1)c1ccc(F)cc1	75.9
			CC(=O)N1CCN(c2ccc(OCC3COC(Cn4ccnc4)(c4ccc(Cl)cc4Cl)O3)cc2)CC1 (stereo not given) [KETOCONAZOLE]	2.3

Structure (SMILES)	IC50 [1] [nM]	IC50 [2] [nM]	IC50 [4] [nM]	Ratio IC50 [3]
N#CC(C#N)=Cc1ccc(O)c(O)c1 [TYRPHOSTIN 23]			70600	
